STAT3 activator: STAT3 signaling activation. U3A cells, IL-6 STAT3-luciferase reporter, luminescence; 100% = signal with IL-6 EC80 alone. activation (% of control), % at 5.6 µM. 0.91% of 190,000 active;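 active means activation above the screen-wide mean of compound activation plus 3 SD, cut at about 130% in these data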;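 further: 0% = background luminescence of wells with medium and substrate only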
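Test system: human U3A cells carrying STAT3-luciferase construct; control set: IL-6-only wells as 100% reference; timing: compound pre-incubation 1 h before IL-6, then 6 h stimulation at 37 °C; also added: IL-6 stimulus at 33 ng/mL final; evaluation: % activation versus median of IL-6-stimulated wells; detection: reporter luminescence signal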
STAT3 inh: reduces IL-6 driven STAT3 reporter signal; U3A cells, IL-6 STAT3-luciferase reporter, luminescence; host cell line lacks STAT1; inhibition, % at 5.5 µM; 0.89% of 190,000 active; AID 862;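 active means inhibition above the mean inhibition across all screened compounds plus 3 SD, cut at about 44% in these data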;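 further: 0% = DMSO only wells and 100% = 100 µM nifuroxazide control wells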
APP 5'UTR act: APP 5'UTR luciferase reporter activation. SH-SY5Y APP 5'UTR luciferase reporter, luminescence; zero percent = DMSO vehicle wells. activation, % at 2 µM. 1% of 190,000 active. AID 1276;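 active means activation above a set limit, based on mean plus 3 SD of controls, cut at about 140% in these data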
STAT1 blocker: reduces IFN-gamma driven STAT1 reporter signal; NIH 3T3 STAT1-luciferase reporter, luminescence; 0.35% of 200,000 active; AID 920; inhibition, % at 5.5 µM;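 active means inhibition above a set limit, the mean inhibition across all tested compounds plus 3 SD, cut at about 34% in these data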;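 further: 0% = IFN-gamma with DMSO and 100% = IFN-gamma with 300 µM nifuroxazide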
NF-kB neuron act: compounds increasing NF-kB expression in human neuronal cells; NF-kB reporter expression; active compounds read high; fold change at 12.5 µM; 1.6% of 190,000 active; AID 1239; in the data active means fold change above about 3.3
STAT1 activator: STAT1 signaling activation. NIH 3T3 STAT1-luciferase reporter, IFN-gamma, luminescence; 100% = IFN-gamma alone, no compound. activation (% of control), % at 5.5 µM. 2.6% of 200,000 active;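 active means activation above the screen-wide mean activation plus 3 SD, cut at about 130% in these data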;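 further: raw ratio to IFN-gamma control signal so 100% means no change and 0% no light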
Active calls of the source: *. A selection: hits, their analogues and other compounds. The true share with any hit is near 5.1%.

What do the screens show for `Cc1nc2ccccn2c1C(=O)CSc1ccccc1`?
STAT3 activator: 79; STAT3 inh: 28; APP 5'UTR act: 9; STAT1 blocker: -3; NF-kB neuron act: 1.4; STAT1 activator: 102

What do the screens show for `c1ccn2c(SCc3cn4ccsc4n3)nnc2c1`?
STAT3 activator: 112; STAT3 inh: -11; APP 5'UTR act: 45; STAT1 blocker: -42; NF-kB neuron act: 2.2; STAT1 activator: 138*

What do the screens show for `CCOC(=O)C1CC(c2ccc(Cl)cc2)=NNC1=O` (stereo not given)?
STAT3 activator: 100; STAT3 inh: 1; APP 5'UTR act: -17; STAT1 blocker: -5; NF-kB neuron act: 1.2; STAT1 activator: 103

What do the screens show for `Cc1cc2ccccc2n2c(SCC(=O)NCC3CCCO3)nnc12` (stereo not given)?
STAT3 activator: 99; STAT3 inh: 8; APP 5'UTR act: -11; STAT1 blocker: -12; NF-kB neuron act: 0.92; STAT1 activator: 109

Results for COCCNC(=O)c1cc(-c2cccs2)on1 ?
STAT3 activator: 115; STAT3 inh: -13; APP 5'UTR act: 27; STAT1 blocker: -39; NF-kB neuron act: 6.4*; STAT1 activator: 135*

Results for Cc1cc(C)cc(N(CC(=O)Nc2ccc(-c3nc4ccc(C)cc4s3)cc2)S(C)(=O)=O)c1 ?
STAT3 activator: 94; STAT3 inh: 2; APP 5'UTR act: 57; STAT1 blocker: -46; NF-kB neuron act: 1.2; STAT1 activator: 142*

How did Cc1cccnc1NC(=O)Cn1nc(-c2ccccc2)oc1=S do in these assays?
STAT3 activator: 98; STAT3 inh: 6; APP 5'UTR act: 170*; STAT1 blocker: -19; NF-kB neuron act: 4.2*; STAT1 activator: 117

Results for COc1ccccc1NC(=S)N(Cc1ccco1)Cc1cc2cc(C)ccc2[nH]c1=O ?
STAT3 activator: 99; STAT3 inh: 0; APP 5'UTR act: 4; STAT1 blocker: -4; NF-kB neuron act: 1.5; STAT1 activator: 103

Results for CC(C)CN(C)C(=O)CCc1nnc(Cc2ccc(-c3ccccc3)cc2)o1 ?
STAT3 activator: 97; STAT3 inh: 8; APP 5'UTR act: -11; STAT1 blocker: -6; NF-kB neuron act: 1.4; STAT1 activator: 104

How did Cc1cc(C)n2nc(/C(C#N)=C/c3ccccn3)c(C#N)c2n1 do in these assays?
STAT3 activator: 92; STAT3 inh: 17; APP 5'UTR act: -18; STAT1 blocker: 3; NF-kB neuron act: 1.6; STAT1 activator: 97

How did CCn1nc(C)c(/C=N/NC(=O)c2ccoc2C)c1C do in these assays?
STAT3 activator: 96; STAT3 inh: 8; APP 5'UTR act: 110; STAT1 blocker: -43; NF-kB neuron act: 1.2; STAT1 activator: 140*

Results for CC(C)c1ccc(NC(=O)c2n[nH]c(=O)c3ccccc23)cc1 ?
STAT3 activator: 96; STAT3 inh: 8; APP 5'UTR act: 66; STAT1 blocker: -36; NF-kB neuron act: 1.2; STAT1 activator: 133*

What do the screens show for `Cc1ccc(-n2c(SCC(=O)NCC3CCCO3)nc3n[nH]c(C)c3c2=N)cc1Cl` (stereo not given)?
STAT3 activator: 66; STAT3 inh: 45*; APP 5'UTR act: -7; STAT1 blocker: 6; NF-kB neuron act: 0.5; STAT1 activator: 95

What do the screens show for `CCOC(=O)C1(Cc2ccccc2Cl)CCN(C(=O)c2cnccn2)CC1`?
STAT3 activator: 110; STAT3 inh: -7; APP 5'UTR act: 42; STAT1 blocker: -57; NF-kB neuron act: 2.7; STAT1 activator: 149*

What do the screens show for `CCC(CC)c1nnc(NC(=O)c2ccc3ccccc3n2)s1`?
STAT3 activator: 152*; STAT3 inh: -60; APP 5'UTR act: 95; STAT1 blocker: -57; NF-kB neuron act: 4.9*; STAT1 activator: 152*

How did Cc1ccc(C2=NN(S(C)(=O)=O)C(c3cccs3)C2)cc1 (stereo not given) do in these assays?
STAT3 activator: 117; STAT3 inh: -18; APP 5'UTR act: 72; STAT1 blocker: -32; NF-kB neuron act: 3.8*; STAT1 activator: 129*

How did CCc1ccc(Oc2cc(C)nc(N)n2)cc1 do in these assays?
STAT3 activator: 107; STAT3 inh: -5; APP 5'UTR act: 77; STAT1 blocker: -41; NF-kB neuron act: 3.3*; STAT1 activator: 132*

Results for COc1ccc(C(CC(=O)c2ccccc2)CC(=O)c2ccccc2)cc1OC ?
STAT3 activator: 97; STAT3 inh: 6; APP 5'UTR act: -9; STAT1 blocker: -3; NF-kB neuron act: 0.93; STAT1 activator: 102

Results for CCCCc1ccc(-c2nc(-c3ccncc3)no2)cc1 ?
STAT3 activator: 100; STAT3 inh: 4; APP 5'UTR act: 176*; STAT1 blocker: -16; NF-kB neuron act: 7*; STAT1 activator: 116

What do the screens show for `Oc1[nH]c2ccccc2c1N=Nc1ccc(F)cc1`?
STAT3 activator: 119; STAT3 inh: -27; APP 5'UTR act: 46; STAT1 blocker: -50; NF-kB neuron act: 1.7; STAT1 activator: 144*

How did Cc1cc(C)n2c(SCC(=O)N(C)C3CCCCC3)nnc2n1 do in these assays?
STAT3 activator: 100; STAT3 inh: 8; APP 5'UTR act: 22; STAT1 blocker: -2; NF-kB neuron act: 1.3; STAT1 activator: 101

How did Cn1cc(CC(=O)NCCN2CCOCC2)c2ccccc21 do in these assays?
STAT3 activator: 98; STAT3 inh: 11; APP 5'UTR act: 20; STAT1 blocker: -2; NF-kB neuron act: 1.1; STAT1 activator: 99

What do the screens show for `COc1ccc(C(=O)OCn2nnc3ccccc3c2=O)cc1`?
STAT3 activator: 97; STAT3 inh: 5; APP 5'UTR act: -5; STAT1 blocker: 7; NF-kB neuron act: 0.99; STAT1 activator: 92

What do the screens show for `COc1ccc(-c2cc(-c3cc(C)ccc3O)[nH]n2)cc1`?
STAT3 activator: 140*; STAT3 inh: -42; APP 5'UTR act: 62; STAT1 blocker: -53; NF-kB neuron act: 18*; STAT1 activator: 146*

How did N/C(=N\OC(=O)Cc1ccccc1)c1cccc(Br)c1 do in these assays?
STAT3 activator: 96; STAT3 inh: 10; APP 5'UTR act: 0; STAT1 blocker: -17; STAT1 activator: 116

What do the screens show for `CSc1ccc(CNC(C)(C)CO)cc1`?
STAT3 activator: 102; STAT3 inh: -1; APP 5'UTR act: -2; STAT1 blocker: -2; NF-kB neuron act: 0.96; STAT1 activator: 101

What do the screens show for `O=C(Nc1ccc(-c2nc3ccccc3s2)c(OC(=O)c2ccccc2)c1)c1ccccc1`?
STAT3 activator: 102; STAT3 inh: -4; APP 5'UTR act: 208*; STAT1 blocker: -1; NF-kB neuron act: 1.5; STAT1 activator: 101

Results for Cc1cccc(OCC(=O)Nc2cccc(-c3nnc(-c4ccccc4)o3)c2)c1C ?
STAT3 activator: 89; STAT3 inh: 18; APP 5'UTR act: 15; STAT1 blocker: -32; NF-kB neuron act: 1.9; STAT1 activator: 130*
